Laboratory results as given in ChEMBL document CHEMBL1138066, “Semisynthetic maytansine analogues for the targeted treatment of cancer” (J Med Chem, 2006).

Tests used:
KB = assay: Cytotoxicity against human KB cell line by clonogenic plating efficiency assay after 72 hrs; format: functional, cell-based
Summary of the method: (§1)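 Clonogenic assay: 1000 cells per well in 6-well dishes, exposed to free maytansinoids (0 to 3 nM) for 72 h, then medium replaced with fresh medium. Colonies grown 7-10 days after plating, fixed and stained with 0.2% crystal violet in 10% formalin/PBS, counted. Surviving fraction = colonies in drug-treated wells / colonies in control wells; IC50 in nM.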

SK-BR-3 = assay: Cytotoxicity against human SK-Br-3 cell line by clonogenic plating efficiency assay after 72 hrs; format: functional, cell-based; settings: SK-BR-3, 72 h; summary of the method: as §1
A-431 = assay: Cytotoxicity against human A431 cell line by clonogenic plating efficiency assay after 72 hrs; format: functional, cell-based; settings: A-431, 72 h
A549 = assay: Cytotoxicity against human A549 cell line by clonogenic plating efficiency assay after 72 hrs; format: functional, cell-based; settings: A549, 72 h
HCT-15 = assay: Cytotoxicity against human HCT15 cell line by clonogenic plating efficiency assay after 72 hrs; format: cell-based; settings: HCT-15, 72 h
MCF7 = assay: Cytotoxicity against human MCF7 cell line by clonogenic plating efficiency assay after 72 hrs; format: functional, cell-based; settings: MCF7, 72 h
A-375 = assay: Cytotoxicity against human A375 cell line by clonogenic plating efficiency assay after 72 hrs; format: functional, cell-based; settings: A-375, 72 h
Summary of the method: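 Clonogenic survival: 1000 cells per well were plated and exposed to free or antibody-conjugated maytansinoid (0 to 3 nM) for 72 h. Medium was then replaced with fresh medium, and colonies grew for a total of 7-10 days after plating. Colonies were fixed and stained with 0.2% crystal violet in 10% formalin/PBS, then counted. Surviving fraction = colonies in drug-exposed wells / colonies in control wells.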

SW-620 = assay: Cytotoxicity against human SW620 cell line by clonogenic plating efficiency assay after 24 hrs; settings: SW-620, 24 h
OVCAR-3 = assay: Cytotoxicity against human Ovcar3 cell line by clonogenic plating efficiency assay after 24 hrs; settings: OVCAR-3, 24 h

Row | SMILES | IC50 (KB) [nM] | IC50 (SK-BR-3) [nM] | also measured
1 | COc1cc2cc(c1Cl)N(C)C(=O)CC(OC(=O)[C@H](C)N(C)C(=O)CC[C@@H](C)SSC)C1(C)OC1C(C)C1CC(O)(NC(=O)O1)C(OC)/C=C/C=C(\C)C2 (stereo partly specified) | 0.042 | 0.027 | –
2 | COc1cc2cc(c1Cl)N(C)C(=O)CC(OC(=O)[C@H](C)N(C)C(=O)CC[C@H](C)SSC)C1(C)OC1C(C)C1CC(O)(NC(=O)O1)C(OC)/C=C/C=C(\C)C2 (stereo partly specified) | 0.04 | 0.032 | –
3 | COc1cc2cc(c1Cl)N(C)C(=O)CC(OC(=O)[C@@H](C)N(C)C(=O)CCC(C)(C)SSC)C1(C)OC1C(C)C1CC(O)(NC(=O)O1)C(OC)/C=C/C=C(\C)C2 (stereo partly specified) | > 0.3 | > 0.3 | –
4 | COc1cc2cc(c1Cl)N(C)C(=O)CC(OC(=O)[C@H](C)N(C)C(=O)CCSSc1ccccc1)C1(C)OC1C(C)C1CC(O)(NC(=O)O1)C(OC)/C=C/C=C(\C)C2 (stereo partly specified) | 0.1 | – | –
5 | COc1cc2cc(c1Cl)N(C)C(=O)CC(OC(=O)[C@H](C)N(C)C(=O)CCC(C)(C)SSCCCC(=O)O)C1(C)OC1C(C)C1CC(O)(NC(=O)O1)C(OC)/C=C/C=C(\C)C2 (stereo partly specified) | 23 | 7.1 | –
6 | COc1cc2cc(c1Cl)N(C)C(=O)CC(OC(=O)[C@@H](C)N(C)C(=O)CC[C@H](C)SSC)C1(C)OC1C(C)C1CC(O)(NC(=O)O1)C(OC)/C=C/C=C(\C)C2 (stereo partly specified) | > 3 | > 3 | –
7 | COc1cc2cc(c1Cl)N(C)C(=O)CC(OC(=O)[C@@H](C)N(C)C(=O)CCCSSC)C1(C)OC1C(C)C1CC(O)(NC(=O)O1)C(OC)/C=C/C=C(\C)C2 (stereo partly specified) | 2 | – | –
8 | COc1cc2cc(c1Cl)N(C)C(=O)CC(OC(=O)[C@@H](C)N(C)C(=O)CCS)C1(C)OC1C(C)C1CC(O)(NC(=O)O1)C(OC)/C=C/C=C(\C)C2 (stereo partly specified) | > 3 | > 3 | –
9 | COc1cc2cc(c1Cl)N(C)C(=O)CC(OC(=O)[C@@H](C)N(C)C(=O)CCC(C)(C)S)C1(C)OC1C(C)C1CC(O)(NC(=O)O1)C(OC)/C=C/C=C(\C)C2 (stereo partly specified) | > 1 | 3.3 | –
10 | COc1cc2cc(c1Cl)N(C)C(=O)CC(OC(=O)[C@@H](C)N(C)C(=O)CCSSC)C1(C)OC1C(C)C1CC(O)(NC(=O)O1)C(OC)/C=C/C=C(\C)C2 (stereo partly specified) | 3 | 6 | –
11 | COc1cc2cc(c1Cl)N(C)C(=O)CC(OC(=O)[C@H](C)N(C)C(=O)CCSSC)C1(C)OC1C(C)C1CC(O)(NC(=O)O1)C(OC)/C=C/C=C(\C)C2 (stereo partly specified) | 0.029 | 0.014 | IC50 (A-431): < 0.03 nM; IC50 (A549): 0.12 nM; IC50 (HCT-15): 0.13 nM; IC50 (MCF7): < 0.03 nM; IC50 (A-375): 0.03 nM; IC50 (SW-620): 0.04 nM; IC50 (OVCAR-3): 0.05 nM
12 | COc1cc2cc(c1Cl)N(C)C(=O)CC(OC(=O)[C@H](C)N(C)C(=O)CCCSSC)C1(C)OC1C(C)C1CC(O)(NC(=O)O1)C(OC)/C=C/C=C(\C)C2 (stereo partly specified) | 0.0085 | 0.038 | –
13 | COc1cc2cc(c1Cl)N(C)C(=O)CC(OC(=O)[C@H](C)N(C)C(=O)CCSSC(C)CCC(=O)O)C1(C)OC1C(C)C1CC(O)(NC(=O)O1)C(OC)/C=C/C=C(\C)C2 (stereo partly specified) | 1.8 | 3.4 | –
14 | COc1cc2cc(c1Cl)N(C)C(=O)CC(OC(=O)[C@H](C)N(C)C(=O)CCC(C)S)C1(C)OC1C(C)C1CC(O)(NC(=O)O1)C(OC)/C=C/C=C(\C)C2 (stereo partly specified) | 0.077 | 0.031 | –
15 | COc1cc2cc(c1Cl)N(C)C(=O)CC(OC(=O)[C@H](C)N(C)C(=O)CCC(C)(C)SSC)C1(C)OC1C(C)C1CC(O)(NC(=O)O1)C(OC)/C=C/C=C(\C)C2 (stereo partly specified) | 0.0011 | 0.0032 | –
16 | COc1cc2cc(c1Cl)N(C)C(=O)CC(OC(=O)[C@H](C)N(C)C(=O)CCS)C1(C)OC1C(C)C1CC(O)(NC(=O)O1)C(OC)/C=C/C=C(\C)C2 (stereo partly specified) | 1.1 | 1.1 | –
17 | COc1cc2cc(c1Cl)N(C)C(=O)CC(OC(=O)[C@H](C)N(C)C(=O)CCC(C)(C)S)C1(C)OC1C(C)C1CC(O)(NC(=O)O1)C(OC)/C=C/C=C(\C)C2 (stereo partly specified) | 0.29 | 0.12 | –
18 | COc1cc2cc(c1Cl)N(C)C(=O)CC(OC(=O)[C@H](C)N(C)C(=O)CCSSCCC(=O)N(C)[C@@H](C)C(=O)OC1CC(=O)N(C)c3cc(cc(OC)c3Cl)C/C(C)=C/C=C/C(OC)C3(O)CC(OC(=O)N3)C(C)C3OC13C)C1(C)OC1C(C)C1CC(O)(NC(=O)O1)C(OC)/C=C/C=C(\C)C2 (stereo partly specified) | 0.14 | 0.1 | –
19 | COc1cc2cc(c1Cl)N(C)C(=O)CC(OC(=O)[C@@H](C)N(C)C(=O)CC[C@@H](C)SSC)C1(C)OC1C(C)C1CC(O)(NC(=O)O1)C(OC)/C=C/C=C(\C)C2 (stereo partly specified) | 2.4 | 2.2 | –
20 | COc1cc2cc(c1Cl)N(C)C(=O)CC(OC(=O)[C@H](C)N(C)C(=O)CCC(C)(C)SSC(C)(C)CCC(=O)N(C)[C@@H](C)C(=O)OC1CC(=O)N(C)c3cc(cc(OC)c3Cl)C/C(C)=C/C=C/C(OC)C3(O)CC(OC(=O)N3)C(C)C3OC13C)C1(C)OC1C(C)C1CC(O)(NC(=O)O1)C(OC)/C=C/C=C(\C)C2 (stereo partly specified) | 0.0016 | 0.0012 | –
21 | COc1cc2cc(c1Cl)N(C)C(=O)CC(OC(=O)[C@@H](C)N(C)C(=O)CCC(C)SSC)C1(C)OC1C(C)C1CC(O)(NC(=O)O1)C(OC)/C=C/C=C(\C)C2 (mixture of isomers) | 1.2 | 0.22 | –
22 | COc1cc2cc(c1Cl)N(C)C(=O)CC(OC(=O)[C@H](C)N(C)C(=O)CCC(C)SSC)C1(C)OC1C(C)C1CC(O)(NC(=O)O1)C(OC)/C=C/C=C(\C)C2 (mixture of isomers) | 0.011 | 0.0042 | –
23 | COc1cc2cc(c1Cl)N(C)C(=O)C[C@H](OC(=O)[C@H](C)N(C)C(C)=O)[C@]1(C)O[C@H]1[C@H](C)[C@@H]1C[C@@](O)(NC(=O)O1)[C@H](OC)/C=C/C=C(\C)C2 [MAYTANSINE] | 0.034 | 0.03 | IC50 (A-431): 0.04 nM; IC50 (A549): 0.16 nM; IC50 (HCT-15): 0.75 nM; IC50 (MCF7): 0.044 nM; IC50 (A-375): 0.037 nM; IC50 (SW-620): > 0.1 nM; IC50 (OVCAR-3): 0.1 nM
24 | COc1cc2cc(c1Cl)N(C)C(=O)CC(O)C1(C)OC1C(C)C1CC(O)(NC(=O)O1)C(OC)/C=C/C=C(\C)C2 (stereo unspecified) [MAYTANSINOL] | > 3 | 1.2 | –
25 | COc1cc2cc(c1Cl)N(C)C(=O)CC(OC(=O)[C@H](C)N(C)C(=O)CSSC)C1(C)OC1C(C)C1CC(O)(NC(=O)O1)C(OC)/C=C/C=C(\C)C2 (stereo partly specified) [METHYLDITHIOACETYL MAYTANSINOID] | 0.19 | – | –
